Measured values published in ChEMBL document CHEMBL3272012, “5-(Tetradecyloxy)-2-furancarboxylic acid and related hypolipidemic fatty acid-like alkyloxyarylcarboxylic acids” (J Med Chem, 1977).
Values belong to the compound of their own block, whether it stands above or below them.

Key:
Rattus norvegicus [1] = assay: Increase in cholesterol level in Wistar rat liver at 470 umol/kg/day administered through diet for 4 days; format: ADME, organism-based; settings: in vivo, po, 96 h
Rattus norvegicus [2] = assay: Increase in liver weight in Wistar rat at 470 umol/kg/day administered through diet for 4 days; format: ADME, organism-based; settings: in vivo, po, 96 h
Rattus norvegicus [3] = assay: Hypolipidemic activity in Wistar rat assessed as reduction in plasma triglyceride level at 428 umol/kg/day administered through diet for 10 days; format: functional; settings: 240 h
Rattus norvegicus [4] = assay: Hypolipidemic activity in Wistar rat assessed as reduction in plasma triglyceride level at 470 umol/kg/day administered through diet for 4 days; format: functional; settings: 96 h
Rattus norvegicus [5] = assay: Hypolipidemic activity in Wistar rat assessed as reduction in plasma cholesterol level at 470 umol/kg/day administered through diet for 4 days; format: functional; settings: 96 h
Summary of the method: (§1)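 Young male Wistar rats, 170-190 g initial weight, groups of six, given compound mixed thoroughly into Purina Lab Chow ad libitum for 4 or 10 days as stated. Daily dose calculated from food consumption and body weight. Bled by cardiac puncture at end of treatment; plasma cholesterol measured by automated procedure. Expressed as percent reduction versus simultaneous untreated control group; Student's t test.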

Rattus norvegicus [6] = assay: Hypolipidemic activity in Wistar rat assessed as reduction in plasma cholesterol level at 428 umol/kg/day administered through diet for 10 days; format: functional; settings: 240 h; summary of the method: as §1
Rattus norvegicus [7] = assay: Hypolipidemic activity in Wistar rat assessed as reduction in plasma cholesterol level at 496 umol/kg/day administered through diet for 4 days; format: functional; settings: 96 h; summary of the method: as §1
Rattus norvegicus [8] = assay: Increase in cholesterol level in Wistar rat liver at 460 umol/kg/day administered through diet for 10 days; format: ADME, organism-based; settings: in vivo, po, 240 h
Rattus norvegicus [9] = assay: Hypolipidemic activity in Wistar rat assessed as reduction in plasma triglyceride level at 460 umol/kg/day administered through diet for 10 days; format: functional; settings: 240 h
Rattus norvegicus [10] = assay: Increase in liver weight in Wistar rat at 496 umol/kg/day administered through diet for 4 days; format: ADME, organism-based; settings: in vivo, po, 96 h
Rattus norvegicus [11] = assay: Hypolipidemic activity in Wistar rat assessed as reduction in plasma triglyceride level at 496 umol/kg/day administered through diet for 4 days; format: functional; settings: 96 h
Rattus norvegicus [12] = assay: Increase in cholesterol level in Wistar rat liver at 496 umol/kg/day administered through diet for 4 days; format: ADME, organism-based; settings: in vivo, po, 96 h
Rattus norvegicus [13] = assay: Increase in liver weight in Wistar rat at 460 umol/kg/day administered through diet for 10 days; format: ADME, organism-based; settings: in vivo, po, 240 h
Rattus norvegicus [14] = assay: Hypolipidemic activity in Wistar rat assessed as reduction in plasma cholesterol level at 460 umol/kg/day administered through diet for 10 days; format: functional; settings: 240 h; summary of the method: as §1
Rattus norvegicus [15] = assay: Hypolipidemic activity in Wistar rat assessed as reduction in plasma triglyceride level at 462 umol/kg/day administered through diet for 10 days; format: functional; settings: 240 h
Rattus norvegicus [16] = assay: Hypolipidemic activity in Wistar rat assessed as reduction in plasma cholesterol level at 462 umol/kg/day administered through diet for 10 days; format: functional; settings: 240 h; summary of the method: as §1
Rattus norvegicus [17] = assay: Hypolipidemic activity in Wistar rat assessed as reduction in plasma cholesterol level at 453 umol/kg/day administered through diet for 4 days; format: functional; settings: 96 h; summary of the method: as §1
Rattus norvegicus [18] = assay: Increase in liver weight in Wistar rat at 453 umol/kg/day administered through diet for 4 days; format: ADME, organism-based; settings: in vivo, po, 96 h
Rattus norvegicus [19] = assay: Increase in cholesterol level in Wistar rat liver at 462 umol/kg/day administered through diet for 10 days; format: ADME, organism-based; settings: in vivo, po, 240 h
Rattus norvegicus [20] = assay: Increase in liver weight in Wistar rat at 462 umol/kg/day administered through diet for 10 days; format: ADME, organism-based; settings: in vivo, po, 240 h
Rattus norvegicus [21] = assay: Hypolipidemic activity in Wistar rat assessed as reduction in plasma triglyceride level at 453 umol/kg/day administered through diet for 4 days; format: functional; settings: 96 h
Rattus norvegicus [22] = assay: Hypolipidemic activity in Wistar rat assessed as reduction in plasma cholesterol level at 149 umol/kg/day administered through diet for 10 days; format: functional; settings: 240 h
Summary of the method: (§2)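 Young male Wistar rats, 170-190 g at start, in groups of six, given compound mixed into Purina Lab Chow ad libitum for 4 or 10 days as stated. Daily dose was calculated from food consumption and body weight. Plasma was taken by cardiac puncture at the end and cholesterol measured by automated procedure. Results are % reduction versus a concurrent untreated control group, with Student's t test.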

Rattus norvegicus [23] = assay: Hypolipidemic activity in Wistar rat assessed as reduction in plasma triglyceride level at 511 umol/kg/day administered through diet for 10 days; format: functional; settings: 240 h
Rattus norvegicus [24] = assay: Increase in liver weight in Wistar rat at 275 umol/kg/day administered through diet for 10 days; format: ADME, organism-based; settings: in vivo, po, 240 h
Rattus norvegicus [25] = assay: Increase in liver weight in Wistar rat at 149 umol/kg/day administered through diet for 10 days; format: ADME, organism-based; settings: in vivo, po, 240 h
Rattus norvegicus [26] = assay: Increase in liver weight in Wistar rat at 511 umol/kg/day administered through diet for 10 days; format: ADME, organism-based; settings: in vivo, po, 240 h
Rattus norvegicus [27] = assay: Hypolipidemic activity in Wistar rat assessed as reduction in plasma cholesterol level at 511 umol/kg/day administered through diet for 10 days; format: functional; settings: 240 h; summary of the method: as §1
Rattus norvegicus [28] = assay: Increase in cholesterol level in Wistar rat liver at 511 umol/kg/day administered through diet for 10 days; format: ADME, organism-based; settings: in vivo, po, 240 h
Rattus norvegicus [29] = assay: Hypolipidemic activity in Wistar rat assessed as reduction in plasma triglyceride level at 149 umol/kg/day administered through diet for 10 days; format: functional; settings: 240 h, read-out: INH
Summary of the method: (§3)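 Young male Wistar rats, 170-190 g initial weight, six per group, fed drug mixed thoroughly into Purina Lab Chow ad libitum for the stated days; daily dose calculated from food consumption and body weight. Bled by cardiac puncture at end; plasma cholesterol and triglycerides by automated procedures, expressed as percent reduction versus simultaneous untreated controls; Student's t test.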

Rattus norvegicus [30] = assay: Hypolipidemic activity in Wistar rat assessed as reduction in plasma triglyceride level at 275 umol/kg/day administered through diet for 10 days; format: functional; settings: 240 h; summary of the method: as §3
Rattus norvegicus [31] = assay: Increase in cholesterol level in Wistar rat liver at 275 umol/kg/day administered through diet for 10 days; format: ADME, organism-based; settings: in vivo, po, 240 h
Rattus norvegicus [32] = assay: Hypolipidemic activity in Wistar rat assessed as reduction in plasma cholesterol level at 407 umol/kg/day administered through diet for 4 days; format: functional; settings: 96 h; summary of the method: as §2
Rattus norvegicus [33] = assay: Hypolipidemic activity in Wistar rat assessed as reduction in plasma cholesterol level at 275 umol/kg/day administered through diet for 10 days; format: functional; settings: 240 h; summary of the method: as §2
Rattus norvegicus [34] = assay: Increase in cholesterol level in Wistar rat liver at 149 umol/kg/day administered through diet for 10 days; format: ADME, organism-based; settings: in vivo, po, 240 h
Rattus norvegicus [35] = assay: Hypolipidemic activity in Wistar rat assessed as reduction in plasma triglyceride level at 407 umol/kg/day administered through diet for 4 days; format: functional; settings: 96 h
Rattus norvegicus [36] = assay: Increase in liver weight in Wistar rat at 407 umol/kg/day administered through diet for 4 days; format: ADME, organism-based; settings: in vivo, po, 96 h
Rattus norvegicus [37] = assay: Increase in cholesterol level in Wistar rat liver at 407 umol/kg/day administered through diet for 4 days; format: ADME, organism-based; settings: in vivo, po, 96 h
Rattus norvegicus [38] = assay: Increase in cholesterol level in Wistar rat liver at 201 umol/kg/day administered through diet for 4 days; format: ADME, organism-based; settings: in vivo, po, 96 h
Rattus norvegicus [39] = assay: Hypolipidemic activity in Wistar rat assessed as reduction in plasma cholesterol level at 445 umol/kg/day administered through diet; format: functional
Summary of the method: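 Young male Wistar rats (170-190 g initial weight) in groups of six, fed test compound admixed to Purina Lab Chow ad libitum. Actual daily dose derived from recorded food intake and body weight. Cardiac puncture blood taken at end of treatment; plasma cholesterol determined by automated method. Percent reduction from concurrently run untreated controls, significance by Student's t test.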

Rattus norvegicus [40] = assay: Hypolipidemic activity in Wistar rat assessed as reduction in plasma triglyceride level at 445 umol/kg/day administered through diet; format: functional
Rattus norvegicus [41] = assay: Increase in cholesterol level in Wistar rat liver at 445 umol/kg/day administered through diet; format: ADME, organism-based; settings: in vivo, po
Rattus norvegicus [42] = assay: Hypolipidemic activity in Wistar rat assessed as reduction in plasma triglyceride level at 98 umol/kg/day administered through diet for 4 days; format: functional; settings: 96 h
Rattus norvegicus [43] = assay: Increase in cholesterol level in Wistar rat liver at 98 umol/kg/day administered through diet for 4 days; format: ADME, organism-based; settings: in vivo, po, 96 h
Rattus norvegicus [44] = assay: Increase in liver weight in Wistar rat at 201 umol/kg/day administered through diet for 4 days; format: ADME, organism-based; settings: in vivo, po, 96 h
Rattus norvegicus [45] = assay: Increase in liver weight in Wistar rat at 98 umol/kg/day administered through diet for 4 days; format: ADME, organism-based; settings: in vivo, po, 96 h
Rattus norvegicus [46] = assay: Hypolipidemic activity in Wistar rat assessed as reduction in plasma cholesterol level at 201 umol/kg/day administered through diet for 4 days; format: functional; settings: 96 h; summary of the method: as §2
Rattus norvegicus [47] = assay: Hypolipidemic activity in Wistar rat assessed as reduction in plasma triglyceride level at 201 umol/kg/day administered through diet for 4 days; format: functional; settings: 96 h; summary of the method: as §3
Rattus norvegicus [48] = assay: Hypolipidemic activity in Wistar rat assessed as reduction in plasma cholesterol level at 98 umol/kg/day administered through diet for 4 days; format: functional; settings: 96 h; summary of the method: as §3
Rattus norvegicus [49] = assay: Increase in liver weight in Wistar rat at 445 umol/kg/day administered through diet; format: ADME, organism-based; settings: in vivo, po

SMILES: CCCCCCCCCCCCOc1ccc(C(=O)O)cc1
- Activity (Rattus norvegicus [1]): 22%
- Activity (Rattus norvegicus [2]): 22%
- inhibition in vivo at 428 µmol/kg (Rattus norvegicus [3]): 31%
- inhibition in vivo at 470 µmol/kg (Rattus norvegicus [4]): 58%
- inhibition in vivo at 470 µmol/kg (Rattus norvegicus [5]): 33%
- inhibition in vivo at 428 µmol/kg (Rattus norvegicus [6]): 16%

SMILES: CCCCCCCCCCCCCOc1ccc(C(=O)OC)cc1
- inhibition in vivo at 496 µmol/kg (Rattus norvegicus [7]): 27%
- Activity (Rattus norvegicus [8]): 6%
- inhibition in vivo at 460 µmol/kg (Rattus norvegicus [9]): 70%
- Activity (Rattus norvegicus [10]): 20%
- inhibition in vivo at 496 µmol/kg (Rattus norvegicus [11]): 31%
- Activity (Rattus norvegicus [12]): 9%
- Activity (Rattus norvegicus [13]): 20%
- inhibition in vivo at 460 µmol/kg (Rattus norvegicus [14]): 25%

SMILES: CCCCCCCCCCCCCCOc1ccc(C(=O)O)cc1
- inhibition in vivo at 149 µmol/kg (Rattus norvegicus [22]): 16%
- inhibition in vivo at 511 µmol/kg (Rattus norvegicus [23]): 36%
- Activity (Rattus norvegicus [24]): 20%
- Activity (Rattus norvegicus [25]): 7%
- Activity (Rattus norvegicus [26]): 19%
- inhibition in vivo at 511 µmol/kg (Rattus norvegicus [27]): 24%
- Activity (Rattus norvegicus [28]): 2%
- inhibition in vivo at 149 µmol/kg (Rattus norvegicus [29]): 49%
- inhibition in vivo at 275 µmol/kg (Rattus norvegicus [30]): 46%
- Activity (Rattus norvegicus [31]): 4%
- inhibition in vivo at 407 µmol/kg (Rattus norvegicus [32]): 31%
- inhibition in vivo at 275 µmol/kg (Rattus norvegicus [33]): 33%
- Activity (Rattus norvegicus [34]): 7%
- inhibition in vivo at 407 µmol/kg (Rattus norvegicus [35]): 39%
- Activity (Rattus norvegicus [36]): 14%
- Activity (Rattus norvegicus [37]): 1%

The next lines start with results.

- Activity (Rattus norvegicus [18]): 0%
- Activity (Rattus norvegicus [19]): 12%
- Activity (Rattus norvegicus [20]): 0%
SMILES: CCCCCCCCCCCCCCOc1cccc(C(=O)OC)c1
- inhibition in vivo at 462 µmol/kg (Rattus norvegicus [15]): 59%
- inhibition in vivo at 462 µmol/kg (Rattus norvegicus [16]): 24%
- inhibition in vivo at 453 µmol/kg (Rattus norvegicus [17]): 0%
- inhibition in vivo at 453 µmol/kg (Rattus norvegicus [21]): 51%

- Activity (Rattus norvegicus [38]): 12%
- Activity (Rattus norvegicus [41]): 12%
- Activity (Rattus norvegicus [43]): 0%
- Activity (Rattus norvegicus [44]): 0%
- Activity (Rattus norvegicus [45]): 0%
- Activity (Rattus norvegicus [49]): 7%
SMILES: CCCCCCCCCCCCCCOc1ccc(C(=O)OC)cc1
- inhibition in vivo at 445 µmol/kg (Rattus norvegicus [39]): 6%
- inhibition in vivo at 445 µmol/kg (Rattus norvegicus [40]): 49%
- inhibition in vivo at 98 µmol/kg (Rattus norvegicus [42]): 72%
- inhibition in vivo at 201 µmol/kg (Rattus norvegicus [46]): 23%
- inhibition in vivo at 201 µmol/kg (Rattus norvegicus [47]): 70%
- inhibition in vivo at 98 µmol/kg (Rattus norvegicus [48]): 27%
